Data reported in ChEMBL document CHEMBL1124127, “Central dopaminergic and 5-hydroxytryptaminergic effects of C3-methylated derivatives of 8-hydroxy-2-(di-n-propylamino)tetralin” (J Med Chem, 1988).

Tests used:
[1] = tested on: Rattus norvegicus; assay: Effect on in vivo accumulation of […] was measured in rat corpus striatum at 59(Micromol/kg) dose; type: functional
Outline: (§1)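 Rats not pretreated with reserpine received test drug (hydrochloride or hydrobromide salt) sc in the neck region 60 min before death. NSD 1015 decarboxylase inhibitor (100 mg/kg, i.e., 573 μmol/kg, ip) was given 30 min before decapitation. Brain was dissected on ice. Tissue was homogenized in 0.1 M perchloric acid with α-methyl-DOPA internal standard. Analytes were quantified by ion-pair reversed-phase HPLC-electrochemical detection. Values are means ± SEM, n = 3-7 per treated group.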

[2] = tested on: Rattus norvegicus; assay: Effect on in vivo accumulation of dopamine(DA) was measured in rat limbic system at 59(Micromol/kg) dose; type: functional
Outline: (§2)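 Non-reserpinized rats got the test drug sc in the neck (5 mL/kg) 60 min before death, and NSD 1015 (573 µmol/kg ip) 30 min before death. After decapitation, the limbic system was dissected on ice, frozen and homogenized in 0.1 M perchloric acid with α-methyl-DOPA internal standard. DA was measured by ion-pair reversed-phase HPLC with electrochemical detection. Data are mean ± SEM (controls n=17-19, treated 3-7), analysed by ANOVA/Dunnett.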

[3] = tested on: Rattus norvegicus; assay: Effect on in vivo accumulation of DOPA was measured in rat limbic system at 59(Micromol/kg) dose; type: functional; outline: as §1
[4] = tested on: Rattus norvegicus; assay: Effect on in vivo accumulation of 5-HTP was measured in rat corpus striatum at 59(umol/kg) dose; type: functional; outline: as §1
[5] = tested on: Rattus norvegicus; assay: Effect on in vivo accumulation of 5-HTP was measured in rat limbic system at 59(Micromol/kg) dose; type: functional; outline: as §1
[6] = tested on: Rattus norvegicus; assay: Effect on in vivo accumulation of DOPA was measured in rat corpus striatum at 59(Micromol/kg) dose; type: functional; outline: as §1
[7] = biological target: T1, 5-hydroxytryptamine receptor 1A (Rattus norvegicus, UniProt P19327); assay: (§3) In vitro Inhibitory activity tested at 5-hydroxytryptamine 1A receptor binding site in rat
T1 sequence (P19327 whole entry): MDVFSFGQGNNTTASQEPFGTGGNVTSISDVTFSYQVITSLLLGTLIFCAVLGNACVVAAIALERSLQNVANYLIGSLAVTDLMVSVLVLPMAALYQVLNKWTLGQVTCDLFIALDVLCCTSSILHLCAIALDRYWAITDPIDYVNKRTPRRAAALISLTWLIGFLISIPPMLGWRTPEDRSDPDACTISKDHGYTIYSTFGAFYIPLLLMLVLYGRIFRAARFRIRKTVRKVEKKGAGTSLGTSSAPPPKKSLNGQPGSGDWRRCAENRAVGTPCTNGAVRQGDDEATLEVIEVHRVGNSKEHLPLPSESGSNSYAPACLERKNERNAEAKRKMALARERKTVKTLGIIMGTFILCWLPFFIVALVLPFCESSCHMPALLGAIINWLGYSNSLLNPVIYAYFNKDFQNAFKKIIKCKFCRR
Outline: (§4)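 Competition binding used rat brain membranes washed in 50 mM Tris-HCl pH 7.4, preincubated 10 min at 37 °C to remove 5-HT, and used at 10 mg wet tissue/mL. Assay: 1 nM [3H]-8-OH-DPAT, 3 mM CaCl2, 100 µM pargyline, 15 min at 37 °C, then filtration on PEI-treated filters. Nonspecific binding was set with 10 µM 5-HT. IC50 came from four-parameter logistic regression, mean ± SEM of N experiments.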

[8] = biological target: T1, 5-hydroxytryptamine receptor 1A; assay: Inhibitory activity tested in vitro at 5-hydroxytryptamine 1A receptor binding site in rat; outline: as §4
[9] = tested on: Rattus norvegicus; assay: Effect on in vivo accumulation of dopamine(DA) was measured in rat limbic system at 43(Micromol/kg) dose; type: functional; outline: as §2
[10] = tested on: Rattus norvegicus; assay: Effect on in vivo accumulation of DOPA was measured in rat limbic system at 43(Micromol/kg) dose; type: functional; outline: as §1
[11] = tested on: Rattus norvegicus; assay: Effect on in vivo accumulation of […] was measured in rat corpus striatum at 43(Micromol/kg) dose; type: functional; outline: as §1
[12] = tested on: Rattus norvegicus; assay: Effect on in vivo accumulation of 5-HTP was measured in rat corpus striatum at 43(umol/kg) dose; type: functional; outline: as §1
[13] = tested on: Rattus norvegicus; assay: Effect on in vivo accumulation of 5-HTP was measured in rat limbic system at 43(Micromol/kg) dose; type: functional; outline: as §1
[14] = tested on: Rattus norvegicus; assay: Effect on in vivo accumulation of DOPA was measured in rat corpus striatum at 43(Micromol/kg) dose; type: functional; outline: as §1
[15] = tested on: Rattus norvegicus; assay: Effect on in vivo accumulation of dopamine(DA) was measured in rat limbic system at 48(Micromol/kg) dose; type: functional; outline: as §2
[16] = tested on: Rattus norvegicus; assay: Effect on in vivo accumulation of DOPA was measured in rat limbic system at 48(Micromol/kg) dose; type: functional; outline: as §1
[17] = tested on: Rattus norvegicus; assay: Effect on in vivo accumulation of […] was measured in rat corpus striatum at 48(Micromol/kg) dose; type: functional; outline: as §1
[18] = tested on: Rattus norvegicus; assay: Effect on in vivo accumulation of 5-HTP was measured in rat corpus striatum at 48(umol/kg) dose; type: functional; outline: as §1
[19] = tested on: Rattus norvegicus; assay: Effect on in vivo accumulation of 5-HTP was measured in rat limbic system at 48(Micromol/kg) dose; type: functional; outline: as §1
[20] = tested on: Rattus norvegicus; assay: Effect on in vivo accumulation of DOPA was measured in rat corpus striatum at 48(Micromol/kg) dose; type: functional; outline: as §1
[21] = biological target: T1, 5-hydroxytryptamine receptor 1A; assay: as §3; type: functional; outline: as §4
[22] = tested on: Rattus norvegicus; assay: Effect on in vivo accumulation of dopamine(DA) was measured in rat limbic system at 50(Micromol/kg) dose; type: functional; outline: as §2
[23] = tested on: Rattus norvegicus; assay: Effect on in vivo accumulation of DOPA was measured in rat limbic system at 50(Micromol/kg) dose; type: functional; outline: as §1
[24] = tested on: Rattus norvegicus; assay: Effect on in vivo accumulation of […] was measured in rat corpus striatum at 50(Micromol/kg) dose; type: functional; outline: as §1
[25] = tested on: Rattus norvegicus; assay: Effect on in vivo accumulation of 5-HTP was measured in rat corpus striatum at 50(umol/kg) dose; type: functional; outline: as §1
[26] = tested on: Rattus norvegicus; assay: Effect on in vivo accumulation of 5-HTP was measured in rat limbic system at 50(Micromol/kg) dose; type: functional; outline: as §1
[27] = tested on: Rattus norvegicus; assay: Effect on in vivo accumulation of DOPA was measured in rat corpus striatum at 50(Micromol/kg) dose; type: functional; outline: as §1
[28] = tested on: Rattus norvegicus; assay: Effect on in vivo accumulation of dopamine(DA) was measured in rat limbic system at 5.9 (umol/kg) dose; type: functional; outline: as §2
[29] = tested on: Rattus norvegicus; assay: Effect on in vivo accumulation of DOPA was measured in rat limbic system at 5.9 (umol/kg) dose; type: functional; outline: as §1
[30] = tested on: Rattus norvegicus; assay: Effect on in vivo accumulation of […] was measured in rat corpus striatum at 5.9 (umol/kg) dose; type: functional; outline: as §1
[31] = tested on: Rattus norvegicus; assay: Effect on in vivo accumulation of 5-HTP was measured in rat corpus striatum at 5.9(umol/kg) dose; type: functional; outline: as §1
[32] = tested on: Rattus norvegicus; assay: Effect on in vivo accumulation of 5-HTP was measured in rat limbic system at 5.9 (umol/kg) dose; type: functional; outline: as §1
[33] = tested on: Rattus norvegicus; assay: Effect on in vivo accumulation of DOPA was measured in rat corpus striatum at 5.9 (umol/kg) dose; type: functional; outline: as §1

Row | Structure (SMILES) | Activity [1] | Activity [2] | Activity [3] | Activity [4] | Activity [5] | Activity [6] | IC50 [8] | other results
1 | CCCN[C@H]1Cc2c(O)cccc2C[C@H]1C (racemic) | 4530 ng/g | 1058 ng/g | <283 ng/g | 69 ng/g | <98.1 ng/g | <633 ng/g | – | –
2 | CCCN[C@H]1Cc2c(O)cccc2C[C@H]1C (stereo in doubt; (-)-13) | 5365 ng/g | 1148 ng/g | 365 ng/g | 103 ng/g | 151 ng/g | 932 ng/g | – | –
3 | CCCN(CCC)[C@H]1Cc2c(O)cccc2C[C@@H]1C (racemic; form 1) | – | – | – | – | – | – | – | IC50 [7]: 129 nM
4 | CCCN(CCC)[C@H]1Cc2c(O)cccc2C[C@@H]1C (stereo in doubt; (-)-11) | – | – | – | – | – | – | 1680 nM | Activity [9]: <800 ng/g; Activity [10]: 381 ng/g; Activity [11]: <4181 ng/g; Activity [12]: 117 ng/g; Activity [13]: 136 ng/g; Activity [14]: 1039 ng/g
5 | CCCN(CCC)[C@H]1Cc2c(cccc2OC)C[C@@H]1C (racemic) | – | – | – | – | – | – | – | Activity [15]: 1225 ng/g; Activity [16]: 389 ng/g; Activity [17]: 5833 ng/g; Activity [18]: <61.3 ng/g; Activity [19]: 145 ng/g; Activity [20]: 979 ng/g
6 | CCCN(CCC)[C@H]1Cc2c(O)cccc2C[C@H]1C (stereo in doubt; (-)) | – | – | – | – | – | – | 486 nM | –
7 | CCCN(CCC)[C@H]1Cc2c(O)cccc2C[C@H]1C (stereo in doubt; (+)) | – | – | – | – | – | – | 2420 nM | –
8 | CCCN[C@H]1Cc2c(O)cccc2C[C@@H]1C (stereo in doubt; (-)-9) | 5588 ng/g | 975 ng/g | <340 ng/g | 105 ng/g | 169 ng/g | 978 ng/g | – | –
9 | CCCN(CCC)[C@H]1Cc2c(O)cccc2C[C@H]1C (racemic) | – | – | – | – | – | – | – | IC50 [21]: 774 nM; Activity [22]: <678 ng/g; Activity [23]: 436 ng/g; Activity [24]: <2935 ng/g; Activity [25]: <57.8 ng/g; Activity [26]: 138 ng/g; Activity [27]: 1059 ng/g
10 | CCCN[C@H]1Cc2c(O)cccc2C[C@H]1C (stereo in doubt; (+)-13) | 5133 ng/g | 1186 ng/g | <271 ng/g | 101 ng/g | 140 ng/g | <525 ng/g | – | Activity [28]: 1292 ng/g; Activity [29]: 365 ng/g; Activity [30]: 5924 ng/g; Activity [31]: 104 ng/g; Activity [32]: 131 ng/g; Activity [33]: 1013 ng/g
